According to ChEMBL document CHEMBL6134766, “Design, synthesis, and evaluation of benzhydrylpiperazine-based novel dual COX-2/5-LOX inhibitors with anti-inflammatory and anti-cancer activity” (RSC Med Chem, 2025):
Active and inactive are the calls of the source. The calls are words filed in the database; no cut-off is given here.

Experiments:
[1] = target: T1, Polyunsaturated fatty acid 5-lipoxygenase (Homo sapiens, UniProt P09917); assay: Inhibition of 5-LOX (unknown origin) using arachidonic acid as substrate preincubated for 5 mins followed by substrate addition measured after 10 mins by spectrophotometry
T1 sequence (P09917 whole entry): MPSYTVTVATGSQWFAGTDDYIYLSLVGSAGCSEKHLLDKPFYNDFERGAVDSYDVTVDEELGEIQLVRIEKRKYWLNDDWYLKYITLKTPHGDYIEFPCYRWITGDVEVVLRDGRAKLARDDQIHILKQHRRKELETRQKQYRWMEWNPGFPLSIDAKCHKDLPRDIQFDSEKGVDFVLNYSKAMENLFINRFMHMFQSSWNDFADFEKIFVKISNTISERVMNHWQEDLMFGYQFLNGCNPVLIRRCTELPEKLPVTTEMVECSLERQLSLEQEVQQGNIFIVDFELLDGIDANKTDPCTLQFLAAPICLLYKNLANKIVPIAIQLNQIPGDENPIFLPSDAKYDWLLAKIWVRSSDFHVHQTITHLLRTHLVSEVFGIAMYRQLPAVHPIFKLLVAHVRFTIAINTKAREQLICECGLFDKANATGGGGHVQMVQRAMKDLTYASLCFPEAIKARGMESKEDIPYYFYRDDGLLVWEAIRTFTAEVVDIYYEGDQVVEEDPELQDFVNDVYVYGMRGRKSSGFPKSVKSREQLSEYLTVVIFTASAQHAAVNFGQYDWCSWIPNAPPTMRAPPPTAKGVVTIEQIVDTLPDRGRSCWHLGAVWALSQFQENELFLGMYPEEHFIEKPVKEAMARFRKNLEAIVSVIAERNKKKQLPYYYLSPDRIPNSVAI

[2] = Acute toxicity in female Wistar rat assessed as detrimental effects up to 500 mg/kg, po measured for 14 days; type: organism-based; conditions: in vivo, 336 h, time 14 day
In short: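 Followed OECD 423 guideline in healthy female Wistar rats weighing 200–250 g. Animals were housed at 25 ± 2 °C and 45–60% RH on a 12 h light/dark cycle, with free access to water and food.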

Rattus norvegicus [3] = assay: Anti-inflammatory activity in carrageenan-induced paw edema Wistar rat model assessed as swelling thickness of paw at 20 mg/kg, po measured immediately by digital vernier caliper (reference value: 3.48 +/- 0.21 millimeter); type: functional
Rattus norvegicus [4] = assay: Anti-inflammatory activity in carrageenan-induced paw edema Wistar rat model assessed as swelling thickness of paw at 5 mg/kg, po measured after 1 hr by digital vernier caliper (reference value: 8.47 +/- 0.25 millimeter); type: functional
Rattus norvegicus [5] = assay: Anti-inflammatory activity in carrageenan-induced paw edema Wistar rat model assessed as swelling thickness of paw at 10 mg/kg, po measured after 1 hr by digital vernier caliper (reference value: 8.47 +/- 0.25 millimeter); type: functional
Rattus norvegicus [6] = assay: Anti-inflammatory activity in carrageenan-induced paw edema Wistar rat model assessed as swelling thickness of paw at 10 mg/kg, po measured after 2 hrs by digital vernier caliper (reference value: 8.65 +/- 0.53 millimeter); type: functional
Rattus norvegicus [7] = assay: Anti-inflammatory activity in carrageenan-induced paw edema Wistar rat model assessed as swelling thickness of paw at 10 mg/kg, po measured after 3 hrs by digital vernier caliper (reference value: 8.56 +/- 0.45 millimeter); type: functional
Rattus norvegicus [8] = assay: Anti-inflammatory activity in carrageenan-induced paw edema Wistar rat model assessed as swelling thickness of paw at 10 mg/kg, po measured after 4 hrs by digital vernier caliper (reference value: 8.36 +/- 0.78 millimeter); type: functional
Rattus norvegicus [9] = assay: Anti-inflammatory activity in carrageenan-induced paw edema Wistar rat model assessed as swelling thickness of paw at 5 mg/kg, po measured after 5 hrs by digital vernier caliper (reference value: 8.47 +/- 0.32 millimeter); type: functional
Rattus norvegicus [10] = assay: Anti-inflammatory activity in carrageenan-induced paw edema Wistar rat model assessed as swelling thickness of paw at 10 mg/kg, po measured after 5 hrs by digital vernier caliper (reference value: 8.47 +/- 0.32 millimeter); type: functional
Rattus norvegicus [11] = assay: Anti-inflammatory activity in carrageenan-induced paw edema Wistar rat model assessed as swelling thickness of paw at 20 mg/kg, po measured after 5 hrs by digital vernier caliper (reference value: 8.47 +/- 0.32 millimeter); type: functional
Rattus norvegicus [12] = assay: Anti-inflammatory activity in carrageenan-induced paw edema Wistar rat model assessed as swelling thickness of paw at 10 mg/kg, po measured after 6 hrs by digital vernier caliper (reference value: 8.33 +/- 0.42 millimeter); type: functional
Rattus norvegicus [13] = assay: Anti-inflammatory activity in carrageenan-induced paw edema Wistar rat model assessed as inhibition of PGE2 level administered orally measured for 6 hrs by ELISA; type: functional, organism-based; conditions: dose 5-20 mg/kg, route po
In short: (§1)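 Paw tissue taken from carrageenan-edema rats dosed orally at 5, 10 or 20 mg kg−1. Tissue rinsed in PBS pH 7.4, minced, homogenized, filtered and centrifuged at 2000 rpm for 20 min at 4 °C. Supernatant assayed by ELISA for PGE2, IL-6, TNF-α and IL-10. Data as mean ± SD.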

Rattus norvegicus [14] = assay: Anti-inflammatory activity in carrageenan-induced paw edema Wistar rat model assessed as decrease in IL-6 level in paw tissue at 5 to 20 mg/kg, po measured for 6 hrs by ELISA; type: functional, organism-based; conditions: dose 5-20 mg/kg; in short: as §1
Rattus norvegicus [15] = assay: Anti-inflammatory activity in carrageenan-induced paw edema Wistar rat model assessed as decrease in TNF-alpha level in paw tissue at 5 to 20 mg/kg, po measured for 6 hrs by ELISA; type: functional, organism-based; conditions: dose 5-20 mg/kg; in short: as §1
Rattus norvegicus [16] = assay: Anti-inflammatory activity in arachidonic acid-induced paw edema Wistar rat model assessed as swelling thickness of paw at 20 mg/kg, po measured after 1 hr by digital vernier caliper (reference value: 6.51 +/- 0.37 millimeter); type: functional
[17] = Toxicity in fasting Wistar rat assessed as ulcer index at 10 mg/kg, po via gavage treated for 3 days consecutively by H and E staining based analysis (reference value: 0); type: organism-based; conditions: in vivo, 72 h, time 3 day
In short: (§2)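 Fasted rats, n = 6/group, gavaged once daily for 3 days in 0.3% Na CMC (vehicle control 0.3% CMC); killed under anaesthesia 6 h after day-3 dose; stomachs saline-washed, mucosa examined with hand lens; ulcer score, index and % ulceration by reported scoring; some stomachs formalin-fixed, H&E stained.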

[18] = Toxicity in fasting Wistar rat assessed as ulcer index at 20 mg/kg, po via gavage treated for 3 days consecutively by H and E staining based analysis (reference value: 0); type: organism-based; conditions: in vivo, 72 h, time 3 day; in short: as §2
[19] = Toxicity in fasting Wistar rat assessed as ulceration at 10 mg/kg, po via gavage treated for 3 days consecutively by H and E staining based analysis (reference value: 0 %); type: organism-based; conditions: in vivo, 72 h, time 3 day; in short: as §2
[20] = Toxicity in Wistar rat assessed as change in serum ALT level at 20 mg/kg, po; type: organism-based; conditions: in vivo
In short: (§3)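 Rats dosed orally in 0.3% Na CMC; retro-orbital blood clotted at room temperature, serum separated at 2000 rpm, 20 min, 4 °C; ALT, AST, creatinine and urea by commercial kits; n = 6 per group, mean ± SD; Tukey test after repeated-measures one-way ANOVA.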

[21] = Toxicity in Wistar rat assessed as change in serum urea level at 20 mg/kg, po; type: organism-based; conditions: in vivo; in short: as §3

Compound	IC50 [1] [µM]	Activity [2]	Activity (Rattus norvegicus [3]) [mm]	Activity (Rattus norvegicus [4]) [mm]	Activity (Rattus norvegicus [5]) [mm]	Activity (Rattus norvegicus [6]) [mm]	Activity (Rattus norvegicus [7]) [mm]	Activity (Rattus norvegicus [8]) [mm]	Activity (Rattus norvegicus [9]) [mm]	Activity (Rattus norvegicus [10]) [mm]	Activity (Rattus norvegicus [11]) [mm]	Activity (Rattus norvegicus [12]) [mm]	inhibition (Rattus norvegicus [13])	Activity (Rattus norvegicus [14])	Activity (Rattus norvegicus [15])	Activity (Rattus norvegicus [16]) [mm]	UI [17]	UI [18]	Activity [19] [%]	Activity [20]	further results
Clc1ccc(-c2nnc(CN3CCN(C(c4ccccc4)c4ccc(Cl)cc4)CC3)o2)cc1 (configuration not stated)	7.87	Non-toxic	3.43	6.18	5.15	3.96	3.47	3.32	3.98	3.29	3.24	3.37	Dose-dependent-effect	Active	Active	1.94	2.083	1.875	1.38	Non-toxic	Activity [21]: Non-toxic
O=[N+]([O-])c1ccc(-c2nnc(CN3CCN(C(c4ccccc4)c4ccc(Cl)cc4)CC3)o2)cc1 (configuration not stated)	9.16	Non-toxic	3.65	5.74	5.32	4.55	4.41	3.88	4.22	3.76	3.96	3.89	Dose-dependent-effect	Active	Active	2.24	3.125	9.37	4.85	Non-toxic	Activity [21]: Non-toxic
